We go through 4 compounds from ChEMBL document CHEMBL1671640, “Antifungal activities of human beta-defensins HBD-1 to HBD-3 and their C-terminal analogs Phd1 to Phd3” (Antimicrob Agents Chemother, 2009).

Data set [1] has as its system Candida albicans. Nature of the data set: Antifungal activity against Candida albicans ATCC 18804 after 24 hrs. In kind it is functional. The settings on record: ATCC 18804, 24 h. The method, boiled down:
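Mid-log C. albicans (subcultured 2 h in YEPD after 20 h aerobic growth at 30°C), washed and resuspended at 10^6 cells/ml in 10 mM phosphate buffer pH 7.4. Exposed to peptides for 2 h at 30°C, then diluted, plated on YEPD agar and incubated 24 h at 30°C. MFC = concentration giving no viable colonies. Averages of three independent experiments in duplicate.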

For data set [2], the system named is Candida albicans. Nature of the data set: Fungicidal activity against Candida albicans ATCC 18804 at MFC in presence of 5 mM CaCl2. In kind it is functional, organism-based. A digest of the protocol: (§1)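 Mid-log cells at 10^6/ml in 10 mM phosphate buffer pH 7.4 containing added NaCl (25 or 100 mM), CaCl2 (0.5 or 5 mM) or MgCl2 (0.5 or 25 mM). Peptides at the stated multiple of MFC, 2 h at 30°C. Aliquots diluted and plated on YEPD agar for 24 h. Colonies counted and percent killing calculated. Three independent experiments in duplicate.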

In data set [3] the test system is Candida albicans. Nature of the data set: Fungicidal activity against Candida albicans ATCC 18804 assessed as […] killing rate at 2 times MFC in presence of 100 mM NaCl. In kind it is functional. The method, boiled down:
as §1

Data set [4] concerns Candida albicans. In words: Induction of membrane damage in Candida albicans ATCC 18804 by Sytox green dye influx assay. In kind it is functional, organism-based. A digest of the protocol:
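Mid-log cells (10^7 CFU/ml) washed and resuspended in phosphate buffer with 1 µM Sytox green at 30°C. Once basal fluorescence was constant, peptide was added and the fluorescence increase recorded at excitation 488 nm and emission 540 nm.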

The test system of data set [5] is Candida albicans. Nature of the data set: Fungicidal activity against Candida albicans ATCC 18804 at MFC pretreated with 50 uM carbonyl cyanide m-chlorophenylhydrazone for 2 hrs at 30 deg C. In kind it is functional, organism-based. The method, boiled down: (§2)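 Mid-log cells at 10^6/ml in phosphate buffer were preincubated 2 h at 30°C with shaking with 5 mM sodium azide or 50 µM CCCP. Peptides were then added at MFC for 2 h at 30°C. Cells plated on YEPD agar for 24 h and colonies counted as percent killing. Three independent experiments in duplicate.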

Data set [6] relates to Candida albicans. In words: Fungicidal activity against Candida albicans ATCC 18804 at MFC in presence of 0.5 mM Mg2+. In kind it is functional, organism-based. The method, boiled down: as §1
Data set [7] is described as follows: Toxicity in human Erythrocyte assessed as hemolysis upto 75 uM. In kind it is cell-based. The method, boiled down: (§3)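 Human erythrocytes from heparinized blood, washed three times in 5 mM HEPES pH 7.4 with 150 mM NaCl. 10^7 cells/ml incubated with a range of peptide concentrations for 30 min at 37°C with gentle mixing. Supernatant absorbance read at 540 nm. 0.1% Triton X-100 lysis taken as maximum.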

Data set [8] has as its system Candida albicans. Nature of the data set: Fungicidal activity against Candida albicans ATCC 18804 at MFC in presence of 0.5 mM Ca2+. In kind it is functional, organism-based. A digest of the protocol:
as §1

Data set [9] concerns Candida albicans. Nature of the data set: Induction of membrane damage in Candida albicans ATCC 18804 at 50% MFC by propidium iodide staining. In kind it is functional, organism-based. The method, boiled down: (§4)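 C. albicans treated 15 min at 30°C with N-terminally carboxyfluorescein-labelled peptides at 50% MFC plus 4 µg/ml propidium iodide. Untreated cells served as control. Examined by confocal microscopy using 488- and 543-nm laser lines, 63× water objective and 1 airy unit optical sections.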

The subject of data set [10] is Candida albicans. In words: Drug uptake in Candida albicans ATCC 18804 assessed as cellular localization at MFC50 by confocal fluorescence microscopy. In kind it is ADME, organism-based. As to conditions: in vivo. The method, boiled down: as §4
Data set [11] relates to Candida albicans. In words: Fungicidal activity against Candida albicans ATCC 18804 at MFC in presence of 25 mM NaCl. In kind it is functional, organism-based. A digest of the protocol:
as §1

Data set [12] relates to Candida albicans. Nature of the data set: Fungicidal activity against Candida albicans ATCC 18804 at MFC in presence of 100 mM NaCl. In kind it is functional, organism-based. A digest of the protocol: as §1
In data set [13] the test system is Candida albicans. Nature of the data set: Fungicidal activity against Candida albicans ATCC 18804 at MFC in presence of 0.5 mM MgCl2. In kind it is functional, organism-based. A digest of the protocol:
as §1

Data set [14] is described as follows: Drug localization in membranes of Candida albicans ATCC 18804 at 50% MFC by confocal microscopy. In kind it is ADME. A digest of the protocol:
as §4

Data set [15] can be described thus: Toxicity in human Erythrocyte assessed as hemolysis at 100 uM. In kind it is cell-based. As to conditions: erythrocytes, read-out: Activity. A digest of the protocol:
as §3

In data set [16] the test system is Candida albicans. In words: Fungicidal activity against Candida albicans ATCC 18804 at MFC pretreated with 5 mM sodium azide for 2 hrs at 30 deg C. In kind it is functional, organism-based. A digest of the protocol: as §2
Data set [17] concerns Candida albicans. Nature of the data set: Fungicidal activity against Candida albicans ATCC 18804 at MFC in presence of 25 mM MgCl2. In kind it is functional, organism-based. A digest of the protocol: as §1

Values after ≈ are worked out from the molar mass of the structure shown. Active and inactive are the calls of the source. Where a SMILES comes first, the peptide text is derived from it. Bridges are numbered along the chain shown (N, C = ends).

Broadly, the MFC is the smallest concentration meeting the test's criterion for killing the fungus. Lower therefore signals more potent killing.

In turn, `CC[C@H](C)[C@@H]1NC(=O)[C@H](CCCCN)NC(=O)[C@H]([C@@H](C)O)NC(=O)[C@H](Cc2ccccc2)NC(=O)[C@H]([C@@H](C)CC)NC(=O)[C@@H]2CCCN2C(=O)[C@@H](NC(=O)[C@H](C)N)CSSC[C@@H](C(=O)N[C@@H](CCCCN)C(=O)O)NC(=O)[C@H](CCCCN)NC(=O)[C@H](C)NC(=O)[C@H](CCCCN)NC(=O)CNC(=O)[C@H](CCCNC(=N)N)NC(=O)[C@H](Cc2ccc(O)cc2)NC(=O)[C@H]([C@@H](C)O)NC(=O)CNC(=O)[C@H](CCC(N)=O)NC1=O` (H-ACPIFTKIQGTYRGKAKCK-OH; disulfide 2-18) registered an MFC in the data set with Candida albicans [1] of 18 µM (≈ 38 µg/mL). In addition, the inhibition result with Candida albicans [2] and in the data set with Candida albicans [12] was “inactive” in each case. In the data set with Candida albicans [3], the “inhibition (percent killing)” value came out at 50%. The result in the data set on Candida albicans [4] and in the data set with Candida albicans [9] was Active. Further, in the data set with Candida albicans [5], the “fungicidal activity (active/not active)” value was “Active”. Besides, the inhibition entry in the data set with Candida albicans [6], with Candida albicans [8], in the data set with Candida albicans [11], in the data set on Candida albicans [13] and in the data set on Candida albicans [16] was “Active” each time. Besides, in data set [7], the Activity result is listed as “Non-toxic”. Further, the Drug uptake result (in the data set on Candida albicans [10]; in data set [14]) was “Active” each time. For the same compound, the hemolysis at 100 µM in data set [15] came to 15%.
In the data set with Candida albicans [1], `CC[C@H](C)[C@@H]1NC(=O)[C@H](CCCCN)NC(=O)[C@H]([C@@H](C)O)NC(=O)[C@H](Cc2ccccc2)NC(=O)[C@H]([C@@H](C)CC)NC(=O)[C@@H]2CCCN2C(=O)[C@@H]2CSSC[C@@H](C(=O)N[C@@H](CCCCN)C(=O)O)NC(=O)[C@@H]3CSSC[C@H](NC(=O)[C@H](CC(N)=O)NC(=O)[C@H](Cc4ccc(O)cc4)NC(=O)[C@H](Cc4cnc[nH]4)NC(=O)[C@@H](N)CC(=O)O)C(=O)N[C@@H](C(C)C)C(=O)N[C@@H](CO)C(=O)N[C@@H](CO)C(=O)NCC(=O)NCC(=O)N[C@@H](CCC(N)=O)C(=O)N[C@@H](CSSC[C@H](NC(=O)[C@H]([C@@H](C)O)NC(=O)CNC(=O)[C@H](CCC(N)=O)NC1=O)C(=O)N[C@@H](Cc1ccc(O)cc1)C(=O)N[C@@H](CCCNC(=N)N)C(=O)NCC(=O)N[C@@H](CCCCN)C(=O)N[C@@H](C)C(=O)N[C@@H](CCCCN)C(=O)N3)C(=O)N[C@@H](CC(C)C)C(=O)N[C@@H](Cc1ccc(O)cc1)C(=O)N[C@@H](CO)C(=O)N[C@@H](C)C(=O)N2` (H-DHYNCVSSGGQCLYSACPIFTKIQGTCYRGKAKCCK-OH; disulfide 5-34, 12-27, 17-35) showed an MFC of 7 µM (≈ 27.5 µg/mL). Besides, the inhibition result in the data set on Candida albicans [2], in the data set on Candida albicans [11], in the data set on Candida albicans [12] and in the data set on Candida albicans [16] was “inactive” throughout. The “inhibition (percent killing)” value in the data set on Candida albicans [3] is listed as 50%. The “fungicidal activity (active/not active)” value in the data set on Candida albicans [5] was “inactive”. For the same compound, the inhibition result in the data set with Candida albicans [13] was “Active”.
Regarding `CC[C@H](C)[C@@H]1NC(=O)[C@H](CCC(N)=O)NC(=O)[C@H](CCCCN)NC(=O)[C@H](Cc2ccc(O)cc2)NC(=O)[C@H](CCCNC(=N)N)NC(=O)[C@H](CCCNC(=N)N)NC(=O)[C@@H]2CCCN2C(=O)[C@@H](NC(=O)[C@@H](N)Cc2ccccc2)CSSC[C@@H](C(=O)N[C@@H](CCCCN)C(=O)O)NC(=O)[C@H](CCCCN)NC(=O)[C@H]([C@@H](C)O)NC(=O)CNC(=O)[C@@H]2CCCN2C(=O)[C@H](CC(C)C)NC(=O)CNC(=O)[C@H]([C@@H](C)O)NC(=O)CNC1=O` (H-FCPRRYKQIGTGLPGTKCK-OH; disulfide 2-18), in the data set with Candida albicans [1], the MFC was found to be 18 µM (≈ 38.7 µg/mL). Moreover, the inhibition entry with Candida albicans [2] and in the data set with Candida albicans [12] was “inactive” throughout. The “inhibition (percent killing)” value in the data set with Candida albicans [3] turned out to be 50%. Moreover, the outcome with Candida albicans [4] and in the data set with Candida albicans [9] was Active. In the data set with Candida albicans [5], the “fungicidal activity (active/not active)” value was “Active”. Also, the inhibition entry in the data set on Candida albicans [6], in the data set with Candida albicans [8], with Candida albicans [11], with Candida albicans [13] and in the data set on Candida albicans [16] was “Active” throughout. Further, in [7], the Activity entry is listed as “Non-toxic”. Besides, the Drug uptake entry (with Candida albicans [10]; in [14]) was “Active” throughout. The hemolysis at 100 µM in data set [15] was determined as 15%.
In the data set on Candida albicans [1], `CC[C@H](C)[C@@H]1NC(=O)[C@H](CCC(N)=O)NC(=O)[C@H](CCC(=O)O)NC(=O)[C@H](CCC(=O)O)NC(=O)[C@H](CCCCN)NC(=O)[C@@H]2CCCN2C(=O)[C@H](CC(C)C)NC(=O)[C@@H](NC(=O)[C@@H](N)CO)CSSC[C@@H](C(=O)N[C@@H](CCCNC(=N)N)C(=O)N[C@@H](CCCNC(=N)N)C(=O)N[C@@H](CCCCN)C(=O)N[C@@H](CCCCN)C(=O)O)NC(=O)[C@H](CCCCN)NC(=O)[C@H](CCCNC(=N)N)NC(=O)CNC(=O)[C@H](CCCNC(=N)N)NC(=O)[C@H]([C@@H](C)O)NC(=O)[C@H](CO)NC(=O)[C@H](CCCCN)NC(=O)CNC1=O` (H-SCLPKEEQIGKSTRGRKCRRKK-OH; disulfide 2-18) registered an MFC of 16 µM (≈ 41.4 µg/mL). For the same compound, in the data set on Candida albicans [3], the “inhibition (percent killing)” value is 50%. For the same compound, the outcome in the data set on Candida albicans [4] and with Candida albicans [9] was Active. Besides, the “fungicidal activity (active/not active)” value in the data set with Candida albicans [5] was “Active”. For the same compound, the inhibition entry in the data set on Candida albicans [6], with Candida albicans [17], in the data set on Candida albicans [8], with Candida albicans [11] and with Candida albicans [16] was “Active” each time. The Activity entry in data set [7] is recorded as “Non-toxic”. Moreover, the Drug uptake entry (with Candida albicans [10]; in data set [14]) was “Active” in each case. In addition, the inhibition entry in the data set on Candida albicans [12] was “inactive”. Besides, the hemolysis at 100 µM in data set [15] was 15%.
